INS-1E GSIS act – GLuc luminescence reporter in INS-1E cells, primary screen for activators of glucose-dependent secretion of insulin; 0.61% of 370,000 active; activation, % at 16.6 µM; INS-1E GLuc reporter insulin secretion, 2-3 h;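 active = lowest replicate activation of at least 40%, so every replicate reaches that level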
miR-122 sensor – miR-122 inhibition in Huh7 cells | Huh7 miR-122 Renilla luciferase sensor, 48 h; neutral wells = 0, positive control = 100 | 0.3% of 340,000 active | AID 602342 | activation (reporter increase), % at 12.5 µM;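 active = mean replicate activation score at least 90 and every replicate individually at or above 90; inconclusive = only one of the two criteria met; inactive = neither criterion met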;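 also: higher luciferase means less miR-122 activity so hits act as miR-122 inhibitors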
Cneo AK release – Cryptococcus neoformans lysis via adenylate kinase release. 0.2% of 360,000 active. lysis activity, % at 15 µM. AID 651654. C. neoformans lysis, adenylate kinase release luminescence, 4 h; normalised: neutral wells 0, clomiphene wells 100;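 active = mean lysis activity across replicates of at least 80%, whatever share of replicates individually reach that level; inactive = mean lysis activity below 80%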
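Material – log-phase Cryptococcus neoformans yeast cells · Input – 5 × 10^6 yeast cells/mL · Medium – fresh YPD growth medium · Doses – single compound concentration per well · Timing – static 4 h at 37 °C with compound, 1 h detection · Detection – adenylate kinase release luminescence · Read-out – signal increase indicating cell lysis · Control set – Clomiphene as positive lysis control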
dFosB act-1 – activators of mouse delta FosB homodimer; 0.99% of 340,000 active; purified delta FosB, TAMRA-CDK5 oligo fluorescence polarization; percent of positive-control signal above neutral wells; activation, % at 25 µM;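 active = mean activation above about 17%, with every replicate also reaching it, limit read from the data, passing the limit was not always enough; inconclusive = only one of the two conditions met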
Target sequence (P13346 whole entry, looked up): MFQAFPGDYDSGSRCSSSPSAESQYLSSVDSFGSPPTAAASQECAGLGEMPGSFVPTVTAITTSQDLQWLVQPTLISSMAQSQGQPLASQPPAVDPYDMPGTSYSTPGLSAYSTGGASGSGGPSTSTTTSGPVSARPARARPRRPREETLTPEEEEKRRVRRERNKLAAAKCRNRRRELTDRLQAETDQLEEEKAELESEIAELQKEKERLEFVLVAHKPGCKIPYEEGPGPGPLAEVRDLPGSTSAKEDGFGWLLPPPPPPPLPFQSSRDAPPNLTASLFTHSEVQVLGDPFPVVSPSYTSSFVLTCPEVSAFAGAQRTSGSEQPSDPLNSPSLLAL
Env fusion inh – blocks HIV Env-driven cell-cell fusion. AID 651610. inhibition, % at 12.3 µM. 1.1% of 360,000 active. HeLa-JRFL Env/CEM21 cell fusion, luciferase;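 active = mean replicate inhibition score of at least 50 and every replicate individually at or above 50; inconclusive = only one of the two criteria met; inactive = mean below 50 and not all replicates reaching 50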
Rtt109 Vps75 – blocks Candida albicans Rtt109/Vps75 acetyltransferase activity | AID 540336 | 0.16% of 330,000 active | inhibition, % at 34.9 µM | purified Rtt109/Vps75, ThioGlo CoA-SH fluorescence, 4 h | Q5AAJ8;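 active = inhibition of at least 50% in every replicate; inconclusive = best replicate reaches 50% inhibition but some replicates fall short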
dFosB act-2 – activators of mouse delta FosB homodimer DNA binding | 2,400 tested, under 10 active | shares compounds with dFosB act-1 | activation, % at 24.9 µM | purified delta FosB, TAMRA-CDK5 oligo fluorescence polarization; normalised: neutral wells 0, positive control 100;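 active = highest replicate activation at or above 34% and every replicate reaching that threshold; inconclusive = meets only one of the two criteria; inactive = meets neither criterion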;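 also: higher polarization means more probe DNA bound by delta FosB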
A number is an active result; i = inactive; ? = inconclusive; nt = no result given. Hits are enriched below; roughly 2.4% of the tested compounds scored in any of these assays.

SMILES	INS-1E GSIS act	miR-122 sensor	Cneo AK release	dFosB act-1	Env fusion inh	Rtt109 Vps75	dFosB act-2
CCCCN(CC)CCNC(=S)Nc1ccc2nc(N3CCN(C)CC3)cc(C)c2c1	i	i	i	21	i	i	i
Cc1ccc(NC(=O)Cn2nnc(C(=O)NCc3ccc4c(c3)OCO4)c2N)cc1	i	nt	i	i	i	i	nt
COc1ccc2c(c1)c(=O)c(C(=O)c1ccc(C)cc1)cn2CC(=O)Nc1ccc(F)cc1	i	i	i	22	i	i	i
CCCNC(=O)N[C@H]1CC[C@@H](CC(=O)N2CCN(C)CC2)O[C@H]1CO	i	nt	i	nt	i	nt	nt
COc1cccc(-n2nnc3c(=O)n(CC(=O)Nc4ccc(C)cc4)cnc32)c1	i	nt	nt	27	i	i	i
O=C(NCc1csc(-c2cccs2)n1)Nc1cccc(Cl)c1	i	nt	nt	66	i	i	i
O=C(Nc1nccs1)c1cc2c(s1)-c1ccccc1OC2	i	i	i	36.8	i	i	i
O=C1C(Nc2ccccc2)=C/C(=N/S(=O)(=O)c2cccs2)c2ccccc21	nt	i	i	i	nt	nt	nt
COc1ccc(N(CC(=O)Nc2ccc3c(c2)OCCO3)S(=O)(=O)c2c(C)noc2C)cc1	nt	i	i	37	i	nt	i
Cc1cc(N2CCN(C(c3ccccc3)c3ccccc3)CC2)n2ncnc2n1	i	i	i	i	i	i	nt
Cc1cc(NC(=O)Cn2c(=O)n(Cc3ccccc3)c(=O)c3ccccc32)no1	nt	i	i	52	i	i	i
Cc1cc(Cl)c(S(=O)(=O)N2CCCCCC2)cc1OCC(N)=O	nt	i	i	i	i	i	nt
C=CCNC(=O)c1ccc(Cn2c(=S)[nH]c3cc4c(cc3c2=O)OCO4)cc1	nt	i	i	34	i	i	i
CN1C(=O)c2cc(NC(=O)C3CCCCC3)ccc2OC[C@@H]2O[C@H](CC(=O)NC3CCCC3)CC[C@H]21	i	i	i	nt	i	nt	nt
COc1ccc(C(=O)Nc2nc(-c3ccccc3)c(C(C)=O)s2)c(OC)c1	i	nt	nt	32	i	nt	i
CSc1ccc(S(=O)(=O)NCC(=O)OCCOc2ccccc2)cc1[N+](=O)[O-]	i	nt	nt	28	nt	i	i
O=C(C[C@H]1C=C[C@H](NC(=O)Nc2ccccc2)[C@@H](CO)O1)NCc1cccc(F)c1	i	nt	i	nt	i	nt	nt
Cc1nc(NC(=O)CSc2ccc(-c3nc4ccccc4[nH]3)cn2)sc1C	50.9	nt	nt	47.1	nt	i	i
COc1ccc(CN(C)CC(O)COc2ccc(-c3ccccc3)cc2)cc1OC (configuration not stated)	i	i	i	19	i	i	i
O=C(C[C@@H]1CC[C@@H]2[C@H](COC[C@@H](O)CN2Cc2cccc(C(F)(F)F)c2)O1)NCc1ccccc1	i	i	i	nt	nt	nt	nt
COc1ccc2oc(C(=O)OCC(=O)Nc3ccc(NC(C)=O)cc3)c(C)c2c1	i	nt	i	36	i	i	i
Cc1cccc(NC(=O)Cn2nnc(C(=O)Nc3ccc(F)c(Cl)c3)c2N)c1	i	i	i	89.7	i	i	i
O=C(NCCN1CCCC1)c1ccc(Cn2c(=S)[nH]c3cc4c(cc3c2=O)OCO4)cc1	nt	i	i	25	i	i	i
C/C=C/c1ccc2c(c1)O[C@@H](CN(C)C(=O)C1CC1)[C@@H](C)CN([C@@H](C)CO)S2(=O)=O	i	i	nt	nt	i	nt	nt
C[C@@H]1CCCCO[C@H](CN(C)C)[C@H](C)CN([C@H](C)CO)C(=O)c2cc(NC(=O)Nc3ccc(C(F)(F)F)cc3)ccc2O1	i	i	i	nt	i	nt	nt
COc1ccc2c(c1)c(CC(=O)Nc1ccc(C)cc1)c(C)n2C(=O)c1ccc(Cl)cc1	i	i	i	21	nt	nt	i
CN(C(=O)CCc1ccccc1)c1nnc(-c2ccncc2)s1	i	nt	nt	i	i	i	nt
O=C(Nc1cccc(-c2cn3ccccc3n2)c1)c1cc2ccccc2oc1=O	i	i	i	61	nt	i	i
CN(C)CCCNC(=O)C[C@H]1CC[C@@H]2[C@H](COC[C@H](O)CN2CC2CCCC2)O1	i	i	i	nt	i	nt	nt

High-throughput results: PubChem BioAssay, Broad Institute
